Data set [1] is classed as in vivo, CD1 mice. To be noted: for Brain regional distribution: i.v., mean ± SD (n=3). The method in brief:
(§1)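 Male CD1 mice (23-28 g) received the radiotracer i.v. via a lateral tail vein: 0.1 mCi in 0.2 ml saline, specific radioactivity ~4000 mCi/µmol. Animals were killed by cervical dislocation at set times up to 90 min. Brain regions and body organs were removed, dissected on ice, weighed and gamma-counted alongside injectate standards. Uptake was expressed as %ID/g tissue.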

Data set [2] can be described thus: Baseline dissection study, whole body distribution of radioactivity in CD1 mice. It counts as in vivo. To be noted: mean ± SD (n=5). The method in brief: as §1
The target of data set [3] is GHSR (Mus musculus, UniProt Q99P50). The data set can be described thus: Blocking dissection studies in mice with GHSR antagonist 2. It counts as in vivo, CD1 mice. The note with it: for Whole body distribution: block with 2 (1 mg/kg), 90 min, mean ± SD (n=5), P>0.05 vs baseline. The method in brief: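 Male CD1 mice were pretreated s.c. with a GHSR blocker at 1 mg/kg, or with vehicle (saline/alcohol 9:1, 0.1 mL). Fifteen minutes later they received radiotracer i.v. (0.1 mCi in 0.2 mL saline, ~4000 mCi/µmol). Tissues were harvested 90 min after tracer and counted for radioactivity. Groups were five animals each, baseline and blockade.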

Data set [4] is described as follows: Observation of pharmacological effects after tracer dose in CD1 mice. It counts as in vivo. To be noted: tracer dose approximately 0.5 nmol/kg, intravenously, CD1 mice (n=30).
Data set [5] has as its target GHSR. To be noted: read-out: GHSR binding affinity Ki; cited from earlier work.

Where two headings read alike, the source gives them in different places.

As usually defined, the Ki is a dissociation constant, usually derived from enzyme kinetics or from competition with a known ligand.

GHSR (Mus musculus, UniProt Q99P50), sequence (Q99P50 whole entry): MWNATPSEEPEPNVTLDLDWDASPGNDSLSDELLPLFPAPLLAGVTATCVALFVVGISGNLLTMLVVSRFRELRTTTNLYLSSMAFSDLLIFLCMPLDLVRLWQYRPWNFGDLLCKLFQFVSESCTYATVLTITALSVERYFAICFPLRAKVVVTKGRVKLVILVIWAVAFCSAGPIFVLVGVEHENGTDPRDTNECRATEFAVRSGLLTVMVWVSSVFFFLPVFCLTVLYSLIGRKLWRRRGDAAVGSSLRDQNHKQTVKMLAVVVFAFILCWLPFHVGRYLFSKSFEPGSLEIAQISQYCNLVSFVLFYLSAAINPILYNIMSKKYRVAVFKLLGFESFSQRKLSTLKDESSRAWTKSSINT

For the compound `Cc1ccccc1-c1nc2ccc(Oc3ccc(F)cc3)cc2c(=O)n1C[C@H]1CCCN([11CH3])C1` [[^11C]1, (S)-6-(4-fluorophenoxy)-3-((1-[^11C]methylpiperidin-3-yl)methyl)-2-o-tolylquinazolin-4(3H)-one], the Brain regional distribution is 0.63±0.06 %injected dose /g tissue in data set [1] (Cerebellum, 10 min); 0.56±0.09 %injected dose /g tissue in data set [1] (Cerebellum, 30 min); 0.59±0.08 %injected dose /g tissue in data set [1] (Cerebellum, 60 min); 0.59±0.10 %injected dose /g tissue in data set [1] (Cerebellum, 90 min); 0.63±0.09 %injected dose /g tissue in data set [1] (Cortex, 10 min); 0.60±0.06 %injected dose /g tissue in data set [1] (Cortex, 30 min). The Brain regional distribution in data set [1] (Cortex, 60 min) amounted to 0.65±0.12 %injected dose /g tissue; in data set [1] (Cortex, 90 min) it was 0.66±0.15 %injected dose /g tissue; in data set [1] (Hippocampus, 10 min) it was 0.60±0.13 %injected dose /g tissue; in data set [1] (Hippocampus, 30 min), 0.59±0.09 %injected dose /g tissue; in data set [1] (Hippocampus, 60 min) it was 0.71±0.08 %injected dose /g tissue; in data set [1] (Hippocampus, 90 min) it was 0.65±0.12 %injected dose /g tissue. Moreover, the Brain regional distribution came to 0.56±0.08 %injected dose /g tissue in data set [1] (Hypothalamus, 10 min); 0.58±0.08 %injected dose /g tissue in data set [1] (Hypothalamus, 30 min); 0.74±0.12 %injected dose /g tissue in data set [1] (Hypothalamus, 60 min); 0.86±0.20 %injected dose /g tissue in data set [1] (Hypothalamus, 90 min); 0.54±0.07 %injected dose /g tissue in data set [1] (Rest of brain, 10 min); 0.57±0.06 %injected dose /g tissue in data set [1] (Rest of brain, 30 min). For the same compound, the Brain regional distribution in data set [1] (Rest of brain, 60 min) is on record as 0.62±0.02 %injected dose /g tissue; in data set [1] (Rest of brain, 90 min), 0.54±0.08 %injected dose /g tissue. Also, in data set [1] (value reached over the 90 min observation period), the hypothalamus-to-cerebellum ratio was determined as 1.6. Moreover, the Whole body distribution in data set [2] (Adrenals, 10 min) amounted to 15.57±1.76 %injected dose /g tissue; in data set [2] (Adrenals, 30 min) it was 10.77±2.65 %injected dose /g tissue; in data set [2] (Adrenals, 90 min), 7.87±1.22 %injected dose /g tissue; in data set [2] (Blood, 10 min), 2.14±0.13 %injected dose /g tissue; in data set [2] (Blood, 30 min), 1.87±0.31 %injected dose /g tissue; in data set [2] (Blood, 90 min), 2.01±0.29 %injected dose /g tissue. For the same compound, the Whole body distribution in data set [2] (Heart, 10 min) is 5.11±0.30 %injected dose /g tissue; in data set [2] (Heart, 30 min) it was 3.91±0.55 %injected dose /g tissue; in data set [2] (Heart, 90 min) it was 2.94±0.33 %injected dose /g tissue; in data set [2] (Liver, 10 min) it was 18.63±1.29 %injected dose /g tissue; in data set [2] (Liver, 30 min), 14.60±1.89 %injected dose /g tissue; in data set [2] (Liver, 90 min), 13.46±0.97 %injected dose /g tissue. Further, the Whole body distribution in data set [2] (Lung, 10 min) stood at 26.44±1.32 %injected dose /g tissue; in data set [2] (Lung, 30 min) it was 24.02±8.55 %injected dose /g tissue; in data set [2] (Lung, 90 min) it was 14.74±3.46 %injected dose /g tissue; in data set [2] (Muscle, 10 min), 3.79±0.68 %injected dose /g tissue; in data set [2] (Muscle, 30 min), 3.02±0.45 %injected dose /g tissue; in data set [2] (Muscle, 90 min) it was 2.09±0.47 %injected dose /g tissue. In addition, the Whole body distribution in data set [2] (Testis, 10 min) came out at 1.07±0.01 %injected dose /g tissue; in data set [2] (Testis, 30 min) it was 1.39±0.20 %injected dose /g tissue; in data set [2] (Testis, 90 min), 1.96±0.14 %injected dose /g tissue; on GHSR [3] (Adrenals), 10.02±1.80 %injected dose /g tissue; at GHSR [3] (Blood) it was 2.01±0.53 %injected dose /g tissue; at GHSR [3] (Heart), 3.74±0.57 %injected dose /g tissue. The Whole body distribution came out at 14.77±1.02 %injected dose /g tissue at GHSR [3] (Liver), 16.28±3.65 %injected dose /g tissue at GHSR [3] (Lung), 2.22±0.79 %injected dose /g tissue on GHSR [3] (Muscle) and 2.25±0.30 %injected dose /g tissue on GHSR [3] (Testis). The compound also returned a specific binding at GHSR [3] (cerebral distribution in CD1 mice) of 38%. In addition, the observed pharmacological effects entry in data set [4] is “no observed pharmacological effects”.
`Cc1ccccc1-c1nc2ccc(Oc3ccc(F)cc3)cc2c(=O)n1CC1CCCN(C(C)C)C1` (stereo not drawn) [N-isopropyl derivative]: the inhibitory constant (Ki) on GHSR [5] was 0.47 nM.
As for `Cc1ccccc1-c1nc2ccc(Oc3ccc(F)cc3)cc2c(=O)n1C[C@H]1CCCNC1` [compound 2, (S)-6-(4-fluorophenoxy)-3-(piperidin-3-ylmethyl)-2-o-tolylquinazolin-4(3H)-one, reference compound], the “blockade of [11C]1 in the rest of the brain” value on GHSR [3] (blocking dose of 2 1 mg/kg s.c., 90 min after radioligand, P>0.05 (n=5)) is on record as “minimal”. The Ki on GHSR [5] was 0.9 nM.
